ChEMBL document CHEMBL3351523 (Bioorg Med Chem, 2014)

System: not listed separately
Experiment: Cytotoxicity against mock-infected human MT4 cells after 96 hrs by MTT assay
Assay type: cell-based
Conditions: not given
Method in brief: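 Exponentially growing MT-4 cells were seeded at 1 × 10^5 cells/mL in RPMI-1640 with 10% FBS and held at 37 °C, 5% CO2 with serial compound dilutions. Viability was read by MTT after 96 h. CC50 from linear regression against untreated controls.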

| SMILES | CC50 at 96 h |
| --- | --- |
| c1ccc2[nH]c(CCCC3NCC4CNCC3C4)nc2c1 (stereo unspecified) | > 100 µM |
| Clc1ccc2[nH]c(CCCC3NCC4CNCC3C4)nc2c1 (stereo unspecified) | > 100 µM |
| c1ccc2[nH]c(CCCC3NCC4CC3CN3CCCCC43)nc2c1 (stereo unspecified) | > 100 µM |
| Clc1ccc2[nH]c(CCCC3NCC4CC3CN3CCCCC43)nc2c1 (stereo unspecified) | 51 µM |

System: not listed separately
Experiment: Cytotoxicity against mock-infected african green monkey Vero 76 cells after 48 to 96 hrs by MTT assay
Assay type: cell-based
Conditions: chlorocebus sabaeus, mock-infected Vero 76 cells

| SMILES | CC50 |
| --- | --- |
| c1ccc2[nH]c(CCCC3NCC4CNCC3C4)nc2c1 (stereo unspecified) | > 100 µM |
| Clc1ccc2[nH]c(CCCC3NCC4CNCC3C4)nc2c1 (stereo unspecified) | > 100 µM |
| c1ccc2[nH]c(CCCC3NCC4CC3CN3CCCCC43)nc2c1 (stereo unspecified) | > 100 µM |
| Clc1ccc2[nH]c(CCCC3NCC4CC3CN3CCCCC43)nc2c1 (stereo unspecified) | 59 µM |

System: Human immunodeficiency virus 1
Experiment: Antiviral activity against HIV1 infected in human MT4 cells assessed as inhibition of virus-induced cytopathogenicity after 4 days by MTT assay
Assay type: functional, organism-based
Conditions: Human immunodeficiency virus 1, MT4, 96 h
Method in brief: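 MT-4 cells (1 × 10^4/well in RPMI) were infected acutely with HIV-1 IIIB, 100 CCID50 (m.o.i. 0.01), with serial dilutions from 100 µM, 1:5. After 4 days at 37 °C, protection from virus-induced cytopathogenicity was read by MTT. EC50 came from linear regression against untreated controls.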

| SMILES | EC50 |
| --- | --- |
| c1ccc2[nH]c(CCCC3NCC4CNCC3C4)nc2c1 (stereo unspecified) | > 100 µM |
| Clc1ccc2[nH]c(CCCC3NCC4CNCC3C4)nc2c1 (stereo unspecified) | > 100 µM |
| c1ccc2[nH]c(CCCC3NCC4CC3CN3CCCCC43)nc2c1 (stereo unspecified) | > 100 µM |
| Clc1ccc2[nH]c(CCCC3NCC4CC3CN3CCCCC43)nc2c1 (stereo unspecified) | > 100 µM |

System: Coxsackievirus B5
Experiment: Antiviral activity against Coxsackievirus B5 infected in african green monkey Vero 76 cells assessed as reduction in plaque number after 3 days by plaque reduction assay
Assay type: functional, organism-based
Conditions: Enterovirus B, 72 h

| SMILES | EC50 |
| --- | --- |
| c1ccc2[nH]c(CCCC3NCC4CNCC3C4)nc2c1 (stereo unspecified) | > 100 µM |
| Clc1ccc2[nH]c(CCCC3NCC4CNCC3C4)nc2c1 (stereo unspecified) | > 100 µM |
| c1ccc2[nH]c(CCCC3NCC4CC3CN3CCCCC43)nc2c1 (stereo unspecified) | > 100 µM |
| Clc1ccc2[nH]c(CCCC3NCC4CC3CN3CCCCC43)nc2c1 (stereo unspecified) | > 100 µM |

System: Vaccinia virus
Experiment: Antiviral activity against Vaccinia Virus infected in african green monkey Vero 76 cells assessed as reduction in plaque number after 3 days by plaque reduction assay
Assay type: functional, organism-based
Conditions: Orthopoxvirus vaccinia, 72 h

| SMILES | EC50 |
| --- | --- |
| c1ccc2[nH]c(CCCC3NCC4CNCC3C4)nc2c1 (stereo unspecified) | > 100 µM |
| Clc1ccc2[nH]c(CCCC3NCC4CNCC3C4)nc2c1 (stereo unspecified) | > 100 µM |
| c1ccc2[nH]c(CCCC3NCC4CC3CN3CCCCC43)nc2c1 (stereo unspecified) | > 100 µM |
| Clc1ccc2[nH]c(CCCC3NCC4CC3CN3CCCCC43)nc2c1 (stereo unspecified) | > 100 µM |

System: Human alphaherpesvirus 1
Experiment: Antiviral activity against HSV1 infected in african green monkey Vero 76 cells assessed as reduction in plaque number after 3 days by plaque reduction assay
Assay type: functional, organism-based
Conditions: Human alphaherpesvirus 1, Vero, 72 h

| SMILES | EC50 |
| --- | --- |
| c1ccc2[nH]c(CCCC3NCC4CNCC3C4)nc2c1 (stereo unspecified) | > 100 µM |
| Clc1ccc2[nH]c(CCCC3NCC4CNCC3C4)nc2c1 (stereo unspecified) | > 100 µM |
| c1ccc2[nH]c(CCCC3NCC4CC3CN3CCCCC43)nc2c1 (stereo unspecified) | > 100 µM |
| Clc1ccc2[nH]c(CCCC3NCC4CC3CN3CCCCC43)nc2c1 (stereo unspecified) | > 100 µM |

System: Yellow fever virus
Experiment: Antiviral activity against Yellow fever virus infected in BHK21 cells assessed as inhibition of virus-induced cytopathogenicity after 3 to 4 days by MTT assay
Assay type: functional, organism-based
Conditions: BHK-21

| SMILES | EC50 |
| --- | --- |
| c1ccc2[nH]c(CCCC3NCC4CNCC3C4)nc2c1 (stereo unspecified) | > 100 µM |
| Clc1ccc2[nH]c(CCCC3NCC4CNCC3C4)nc2c1 (stereo unspecified) | 25 µM |
| c1ccc2[nH]c(CCCC3NCC4CC3CN3CCCCC43)nc2c1 (stereo unspecified) | 87 µM |
| Clc1ccc2[nH]c(CCCC3NCC4CC3CN3CCCCC43)nc2c1 (stereo unspecified) | > 100 µM |

System: Respiratory syncytial virus
Experiment: Antiviral activity against Respiratory syncytial virus infected in african green monkey Vero 76 cells assessed as reduction in plaque number after 5 days by plaque reduction assay
Assay type: functional, organism-based
Conditions: human respiratory syncytial virus, 120 h

| SMILES | EC50 |
| --- | --- |
| c1ccc2[nH]c(CCCC3NCC4CNCC3C4)nc2c1 (stereo unspecified) | > 100 µM |
| Clc1ccc2[nH]c(CCCC3NCC4CNCC3C4)nc2c1 (stereo unspecified) | > 100 µM |
| c1ccc2[nH]c(CCCC3NCC4CC3CN3CCCCC43)nc2c1 (stereo unspecified) | > 100 µM |
| Clc1ccc2[nH]c(CCCC3NCC4CC3CN3CCCCC43)nc2c1 (stereo unspecified) | > 100 µM |

System: Poliovirus 1
Experiment: Antiviral activity against Poliovirus type 1 Sabin strain infected in african green monkey Vero 76 cells assessed as reduction in plaque number after 2 days by plaque reduction assay
Assay type: functional, organism-based
Conditions: Enterovirus C, 48 h

| SMILES | EC50 |
| --- | --- |
| c1ccc2[nH]c(CCCC3NCC4CNCC3C4)nc2c1 (stereo unspecified) | > 100 µM |
| Clc1ccc2[nH]c(CCCC3NCC4CNCC3C4)nc2c1 (stereo unspecified) | > 100 µM |
| c1ccc2[nH]c(CCCC3NCC4CC3CN3CCCCC43)nc2c1 (stereo unspecified) | > 100 µM |
| Clc1ccc2[nH]c(CCCC3NCC4CC3CN3CCCCC43)nc2c1 (stereo unspecified) | > 100 µM |

System: Reovirus sp.
Experiment: Antiviral activity against Reovirus type-1 infected in BHK21 cells assessed as inhibition of virus-induced cytopathogenicity after 3 to 4 days by MTT assay
Assay type: functional, organism-based
Conditions: BHK-21

| SMILES | EC50 |
| --- | --- |
| c1ccc2[nH]c(CCCC3NCC4CNCC3C4)nc2c1 (stereo unspecified) | > 100 µM |
| Clc1ccc2[nH]c(CCCC3NCC4CNCC3C4)nc2c1 (stereo unspecified) | > 100 µM |
| c1ccc2[nH]c(CCCC3NCC4CC3CN3CCCCC43)nc2c1 (stereo unspecified) | > 100 µM |
| Clc1ccc2[nH]c(CCCC3NCC4CC3CN3CCCCC43)nc2c1 (stereo unspecified) | > 100 µM |

System: Vesicular stomatitis virus
Experiment: Antiviral activity against Vesicular stomatitis virus infected in african green monkey Vero 76 cells assessed as reduction in plaque number after 2 days by plaque reduction assay
Assay type: functional, organism-based
Conditions: 48 h

| SMILES | EC50 |
| --- | --- |
| c1ccc2[nH]c(CCCC3NCC4CNCC3C4)nc2c1 (stereo unspecified) | > 100 µM |
| Clc1ccc2[nH]c(CCCC3NCC4CNCC3C4)nc2c1 (stereo unspecified) | > 100 µM |
| c1ccc2[nH]c(CCCC3NCC4CC3CN3CCCCC43)nc2c1 (stereo unspecified) | > 100 µM |
| Clc1ccc2[nH]c(CCCC3NCC4CC3CN3CCCCC43)nc2c1 (stereo unspecified) | > 100 µM |

System: not listed separately
Experiment: Cytotoxicity against mock-infected BHK21 cells after 48 to 96 hrs by MTT assay
Assay type: functional
Conditions: Mesocricetus auratus, BHK-21
Method in brief: (§1)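 Mock-infected MDBK (6 × 10^5 cells/mL; MEM-E, 10% horse serum, 1 mM pyruvate) or BHK (1 × 10^6 cells/mL; MEM-E, 10% FBS) cells were incubated at 37 °C, 5% CO2 with serial dilutions from 100 µM, 1:5. Viability by MTT after 48–96 h. CC50 from linear regression against untreated controls.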

| SMILES | CC50 |
| --- | --- |
| c1ccc2[nH]c(CCCC3NCC4CNCC3C4)nc2c1 (stereo unspecified) | > 100 µM |
| Clc1ccc2[nH]c(CCCC3NCC4CNCC3C4)nc2c1 (stereo unspecified) | > 100 µM |
| c1ccc2[nH]c(CCCC3NCC4CC3CN3CCCCC43)nc2c1 (stereo unspecified) | > 100 µM |
| Clc1ccc2[nH]c(CCCC3NCC4CC3CN3CCCCC43)nc2c1 (stereo unspecified) | 18 µM |

System: Bovine viral diarrhea virus 1
Experiment: Antiviral activity against Bovine viral diarrhea virus infected in MDBK cells assessed as inhibition of virus-induced cytopathogenicity after 3 to 4 days by MTT assay
Assay type: functional, organism-based
Conditions: Bovine viral diarrhea virus isolates and strains

| SMILES | EC50 |
| --- | --- |
| c1ccc2[nH]c(CCCC3NCC4CNCC3C4)nc2c1 (stereo unspecified) | > 100 µM |
| Clc1ccc2[nH]c(CCCC3NCC4CNCC3C4)nc2c1 (stereo unspecified) | > 100 µM |
| c1ccc2[nH]c(CCCC3NCC4CC3CN3CCCCC43)nc2c1 (stereo unspecified) | 94 µM |
| Clc1ccc2[nH]c(CCCC3NCC4CC3CN3CCCCC43)nc2c1 (stereo unspecified) | > 100 µM |

System: not listed separately
Experiment: Cytotoxicity against mock-infected MDBK cells after 48 to 96 hrs by MTT assay
Assay type: cell-based, Bos taurus
Conditions: cattle
Method in brief: as §1

| SMILES | CC50 |
| --- | --- |
| c1ccc2[nH]c(CCCC3NCC4CNCC3C4)nc2c1 (stereo unspecified) | > 100 µM |
| Clc1ccc2[nH]c(CCCC3NCC4CNCC3C4)nc2c1 (stereo unspecified) | > 100 µM |
| c1ccc2[nH]c(CCCC3NCC4CC3CN3CCCCC43)nc2c1 (stereo unspecified) | > 100 µM |
| Clc1ccc2[nH]c(CCCC3NCC4CC3CN3CCCCC43)nc2c1 (stereo unspecified) | 56 µM |
